According to publication PMC8360206 (Cancer, 2021):
Like-named read-outs stand apart in the source and are kept apart here.

Assays:
[1] = tested on: patients with R/R AML; conditions: OTX015 monotherapy ref 10; cited from earlier work
[2] = tested on: DCXR, HEXIM1, CD93, MYC, BCL2, PUMA, BIM gene expression in peripheral blood; assay type: in vivo, human; conditions: for pharmacodynamic effects (gene modulation) vs dose and drug exposure: peripheral blood, correlation with Cmax, P < .05
Procedure, shortened: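 Whole blood was drawn before and 6 h after the C1D1 monotherapy dose. RNA from it underwent whole-transcriptome sequencing, and marker expression was given as percent change from baseline. Linear regression related C1D1 plasma Cmax to biomarker change.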

[3] = tested on: patients with relapsed/refractory solid tumors; conditions: cited from earlier work
[4] = tested on: relapsed/refractory acute myeloid leukemia; experiment: Clinical activity: IWG response, bone marrow blast change, PFS, OS; assay type: in vivo, human
Procedure, shortened: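 Adults (≥18 y) with relapsed/refractory AML got the test compound daily in 28-day cycles at 1.5, 2.0 or 2.5 mg as monotherapy. Response followed revised IWG AML criteria, comparing baseline bone marrow with at least 1 on-treatment marrow sample. Marrow was sampled at screening, C2D1 and as clinically indicated. Patients without a postbaseline sample were not evaluable. PFS and OS were summarised descriptively.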

[5] = Plasma mivebresib pharmacokinetics; assay type: in vivo, human
[6] = tested on: patients with relapsed/refractory AML; experiment: Safety: treatment‐emergent adverse events and DLTs; assay type: in vivo, human
Procedure, shortened: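 3 + 3 dose escalation, daily dosing in 28-day cycles. Monotherapy was 1.5, 2.0 or 2.5 mg. TEAEs (first dose to 30 days post-discontinuation) were graded by NCI CTCAE v4.03 in all patients given ≥1 dose.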

[7] = PB, 6 hours after MIV‐mono administration, P < .001
[8] = started arms (mono n = 19, combination n = 25)
[9] = MIV‐mono n = 19, started MIV‐Ven n = 25

SMILES: Cc1sc2c(c1C)C(c1ccc(Cl)cc1)=N[C@@H](CC(=O)Nc1ccc(O)cc1)c1nnc(C)n1-2 [OTX015]
- rate of diarrhea [1]: 34%
- rate of nausea [1]: 22%
- rate of vomiting [1]: 7%

SMILES: CCS(=O)(=O)Nc1ccc(Oc2ccc(F)cc2F)c(-c2cn(C)c(=O)c3[nH]ccc23)c1 [mivebresib]
- BIM (proapoptotic gene) expression ([2]; 6 hours after MIV‐mono, P < .0005, data not shown): increased
- BCL2 (antiapoptotic gene) expression ([2]; 6 hours after MIV‐mono, P < .01, data not shown): inhibited
- PUMA (proapoptotic gene) expression ([2]; 6 hours after MIV‐mono, P < .064, data not shown): increased
- CD93 expression [2, 7]: decrease
- DCXR gene expression [2, 7]: increase
- HEXIM1 gene expression [2, 7]: increase
- MYC expression ([2]; PB, 6 hours after MIV‐mono administration, P < .083): decrease
- pharmacodynamic effects (gene modulation) vs dose and drug exposure [2]: proportional to dose and drug exposure
- pharmacodynamic effects (gene modulation) vs dose and drug exposure ([2]; listed as MIV‐mono): dose‐dependent
- solid tumor recommended phase 2 dose [3]: 1.5 mg daily
- response: CRi ([4]; 19 patients who received MIV‐mono): 5%
- median OS ([4]; MIV‐mono 1.5 mg): 15.7 weeks
- median PFS ([4]; MIV‐mono 1.5 mg): 7.2 weeks
- median OS ([4]; MIV‐mono 2.0 mg): 22.0 weeks
- median PFS ([4]; MIV‐mono 2.0 mg): 13.9 weeks
- median OS ([4]; MIV‐mono 2.5 mg): 12.6 weeks
- median PFS ([4]; MIV‐mono 2.5 mg): 10.6 weeks
- patients with FLT3 and NPM1 co‐occurrence who responded / had a reduction in BM blasts ([4]; MIV‐mono 3 patients, MIV‐Ven 4 patients): None
- response: CRi ([4]; MIV‐mono group): 1 patient
- patients with measurable reduction in BM blasts ([4]; assessable patients: 16 MIV‐mono, 15 only MIV‐Ven): 44%
- Best IWG response: Aplasia [4, 8]: 0 (0) No. of Patients (%)
- Best IWG response: CR [4, 8]: 0 (0) No. of Patients (%)
- Best IWG response: CRi [4, 8]: 1 (5) No. of Patients (%)
- Best IWG response: MLFS [4, 8]: 0 (0) No. of Patients (%)
- Best IWG response: PR [4, 8]: 0 (0) No. of Patients (%)
- Best IWG response: Resistant disease [4, 8]: 15 (79) No. of Patients (%)
- Best IWG response: Unknown: Not assessable or insufficient data [4, 8]: 3 (16) No. of Patients (%)
- steady‐state accumulation ratio ([5]; AUC0‐24 on C1D8 versus C1D1, daily dosing): approximately 2 fold
- dose proportionality of PK ([5]; dose‐normalized C1D8 Cmax and AUC24 over the studied dosing range): approximately dose proportional
- half-life ([5]; human, plasma, oral): 16.4 h
- effect of venetoclax coadministration on mivebresib PK ([5]; monotherapy vs combination cohorts): no effect
- anemia, grade ≥3 mivebresib‐related TEAE ([6]; MIV‐mono n = 19): 26%
- decreased appetite, TEAE frequency ([6]; MIV‐mono n = 19): 58%
- decreased appetite, grade ≥3 ([6]; MIV‐mono n = 19): 11%
- diarrhea, grade ≥3 ([6]; MIV‐mono n = 19): no grade ≥3
- fatigue, TEAE frequency ([6]; MIV‐mono n = 19): 68%
- fatigue, grade ≥3 ([6]; MIV‐mono n = 19): 21%
- nausea, grade ≥3 ([6]; MIV‐mono n = 19): 5%
- pneumonia, serious TEAE ([6]; MIV‐mono n = 19): 16%
- AML progression (AML), serious TEAE [6, 9]: 16%
- decreased appetite, mivebresib‐related TEAE [6, 9]: 42%
- diarrhea, mivebresib‐related TEAE [6, 9]: 42%
- dysgeusia, mivebresib‐related TEAE [6, 9]: 74%
- febrile neutropenia, serious TEAE [6, 9]: 16%
- grade ≥3 mivebresib‐related TEAEs, patients [6, 9]: 68%
- serious adverse events (serious TEAEs regardless of relatedness), patients [6, 9]: 74%
- thrombocytopenia, grade ≥3 mivebresib‐related TEAE [6, 9]: 32%
- dose‐limiting toxicities (DLTs) ([6]; first 4 weeks, all dose levels): No DLTs occurred
- ALT increased, AE related to mivebresib [6, 8]: 1 (5) No. of Patients (%)
- AST increased, AE related to mivebresib [6, 8]: 0 (0) No. of Patients (%)
- Anemia, AE related to mivebresib [6, 8]: 7 (37) No. of Patients (%)
- Anemia, TEAE [6, 8]: 13 (68) No. of Patients (%)
- Any TEAEs [6, 8]: 19 (100) No. of Patients (%)
- Cough, TEAE [6, 8]: 6 (32) No. of Patients (%)
- Decreased appetite, AE related to mivebresib [6, 8]: 8 (42) No. of Patients (%)
- Decreased appetite, TEAE [6, 8]: 11 (58) No. of Patients (%)
- Diarrhea, AE related to mivebresib [6, 8]: 8 (42) No. of Patients (%)
- Diarrhea, TEAE [6, 8]: 9 (47) No. of Patients (%)
- Dry mouth, AE related to mivebresib [6, 8]: 2 (11) No. of Patients (%)
- Dysgeusia, AE related to mivebresib [6, 8]: 14 (74) No. of Patients (%)
- Dysgeusia, TEAE [6, 8]: 15 (79) No. of Patients (%)
- Dyspnea, TEAE [6, 8]: 6 (32) No. of Patients (%)
- Epistaxis, AE related to mivebresib [6, 8]: 3 (16) No. of Patients (%)
- Epistaxis, TEAE [6, 8]: 4 (21) No. of Patients (%)
- Fatigue, AE related to mivebresib [6, 8]: 7 (37) No. of Patients (%)
- Fatigue, TEAE [6, 8]: 13 (68) No. of Patients (%)
- Febrile neutropenia, AE related to mivebresib [6, 8]: 0 (0) No. of Patients (%)
- Febrile neutropenia, TEAE [6, 8]: 7 (37) No. of Patients (%)
- Headache, AE related to mivebresib [6, 8]: 0 (0) No. of Patients (%)
- Hyperbilirubinemia, TEAE [6, 8]: 6 (32) No. of Patients (%)
- Hypokalemia, TEAE [6, 8]: 3 (16) No. of Patients (%)
- Hypomagnesemia, TEAE [6, 8]: 2 (11) No. of Patients (%)
- Muscular weakness, TEAE [6, 8]: 7 (37) No. of Patients (%)
- Nausea, AE related to mivebresib [6, 8]: 7 (37) No. of Patients (%)
- Nausea, TEAE [6, 8]: 9 (47) No. of Patients (%)
- Neutrophil count decreased, AE related to mivebresib [6, 8]: 2 (11) No. of Patients (%)
- Platelet count decreased, AE related to mivebresib [6, 8]: 2 (11) No. of Patients (%)
- Stomatitis, AE related to mivebresib [6, 8]: 1 (5) No. of Patients (%)
- Thrombocytopenia, AE related to mivebresib [6, 8]: 7 (37) No. of Patients (%)
- Thrombocytopenia, TEAE [6, 8]: 10 (53) No. of Patients (%)
- Vomiting, AE related to mivebresib [6, 8]: 5 (26) No. of Patients (%)
- Vomiting, TEAE [6, 8]: 6 (32) No. of Patients (%)
- WBC count decreased, AE related to mivebresib [6, 8]: 1 (5) No. of Patients (%)
- Weight decreased, AE related to mivebresib [6, 8]: 2 (11) No. of Patients (%)
- patients with an AE leading to discontinuation ([6]; whole study, MIV‐mono and MIV‐Ven): Seventeen
